Screens from PubChem.
SENP1 FRET inh: blocks the human SENP1 SUMO protease catalytic domain; Q9P0U3; inhibition, % at 10 µM; 0.21% of 360,000 active; recombinant SENP1 catalytic domain, CyPet-SUMO1-YPet FRET cleavage; AID 624204;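 active = inhibition at least 30% at 10 µM, raw YFP signal under a set limit, fluorescence ratio 0.5 to 1.5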
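material = recombinant human SENP1 catalytic domain, His6-tagged | quantity = 20 pM enzyme | reagent = 25 nM SUMO1 FRET substrate | compound dosing = 10 µM single point, 0.5% DMSO | timing = 50 min enzyme reaction, room temperature, light-protected | detection = FRET, CFP and YFP emission | control set = no-enzyme low, enzyme-DMSO high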
Platelet DG rel: modulates dense granule release in human platelets. human platelet-rich plasma, SFLLRN dense granule ATP release, luminescence. inhibition, %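 (compounds screened at 7.5 µM in platelet-rich plasma)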. 0.22% of 300,000 active. AID 1663;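 active = mean replicate score, as percent of positive control, at or above 50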
SENP7 inh: inhibitors of human SENP7 protease; recombinant SENP7, Z-RLRGG-aminoluciferin luminescence, 40 min; inhibition, % at 5 µM; 1.5% of 330,000 active; Q9BQF6;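 active = inhibition above about 50% at the single test dose, limit read from the data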
Target sequence (Q9BQF6 706-1050 limits assumed): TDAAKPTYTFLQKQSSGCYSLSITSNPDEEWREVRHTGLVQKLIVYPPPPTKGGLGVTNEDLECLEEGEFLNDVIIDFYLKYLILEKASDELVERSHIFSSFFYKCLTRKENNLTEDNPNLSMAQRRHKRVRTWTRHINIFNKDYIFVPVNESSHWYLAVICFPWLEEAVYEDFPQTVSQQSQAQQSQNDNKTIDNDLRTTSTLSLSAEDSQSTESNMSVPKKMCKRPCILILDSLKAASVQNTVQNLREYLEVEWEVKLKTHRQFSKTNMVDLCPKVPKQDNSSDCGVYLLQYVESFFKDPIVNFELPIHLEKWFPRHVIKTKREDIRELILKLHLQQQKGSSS
SENP6 block: blocks the human protease SENP6 | Recombinant SENP6 catalytic domain, aminoluciferin luminescence | 1.8% of 330,000 active | AID 2599 | inhibition, % at 10 µM;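 active = inhibition above about 50% at the single tested dose, limit read from the data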
SENP8 block-1: SENP8 (human) protease inhibition | 0.64% of 360,000 active | Q96LD8 | inhibition, % at 20 µM | recombinant SENP8, Nedd8 substrate fluorescence; in the data active = inhibition mostly above about 40%, no sharp cut-off; inactive = mostly below about 27%
SENP8 block-2: inhibitors of human SENP8 protease; AID 2540; 1.2% of 330,000 active; inhibition, % at 10 µM; purified SENP8, Z-RLRGG-aminoluciferin cleavage, luminescence; in the data active = inhibition above about 50%
SENP8 conf: confirmation of human SENP8 protease inhibitors; 40% of 6,200 active; inhibition, % at 12.5 µM; Recombinant SENP8, Z-RLRGG-aminoluciferin luminescence, 60 min; shares compounds with SENP7 inh;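 active = mean inhibition across replicates above about 50%, limit read from the data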
SENP6 conf: human SENP6 inhibition, confirmed; shares compounds with SENP7 inh; recombinant SENP6, Z-RLRGG-aminoluciferin luminescence; inhibition, % at 12.5 µM; 58% of 6,200 active
SENP7 confirm: human SENP7 inhibition, confirmed | 69% of 6,200 active | shares compounds with SENP7 inh | inhibition, % at 12.5 µM | recombinant SENP7, Z-RLRGG-aminoluciferin luminescence, 40 min | AID 488917
Casp3 select: caspase-3 inhibition (SENP selectivity assay). inhibition, % at 12.5 µM. shares compounds with SENP7 inh. purified caspase-3, Z-DEVD-aminoluciferin luminescence, 60 min. 60% of 6,200 active;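 active = mean inhibition above about 50%, limit read from the data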
Target sequence (P42574 28-227 limits assumed): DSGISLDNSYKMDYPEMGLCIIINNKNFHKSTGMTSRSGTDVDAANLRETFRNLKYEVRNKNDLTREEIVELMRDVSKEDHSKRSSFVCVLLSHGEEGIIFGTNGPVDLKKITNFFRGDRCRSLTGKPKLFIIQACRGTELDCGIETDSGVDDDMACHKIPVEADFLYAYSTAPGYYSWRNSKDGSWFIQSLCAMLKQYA
SENP luc ctr: interferes with luciferase luminescence in SENP counter-screen | shares compounds with SENP7 inh | Pre-incubated SENP8/Z-RLRGG-aminoluciferin, luciferase luminescence interference | inhibition, % at 12.5 µM | 39% of 6,200 active | AID 488919;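 active = mean inhibition above about 50% when retested at one dose, limit read from the data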
Each line names hits and unclear results; the compound was inactive in the other large screens (follow-up assays come after a bar, where shown). In the library only some 2.6% were active in any assay of this set; here they are far more common.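 Rule for the calls, unless noted: active = mean inhibition above about 50% in the one-dose retest (limit read from the data); inactive = the rest.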

CC1(C)Cc2c(cnn2-c2ccc(F)cc2)C(NC(=O)CN2CCCC2=O)C1 (stereo unspecified)	none
COC(=O)c1ccc(NC(=O)C2CCCN2C(=O)OCc2ccccc2)cc1 (stereo unspecified)	none
COc1ccc(/C=C2\OC(=O)c3c(OC)cccc32)cc1OC	SENP6 block 62 | SENP8 conf inactive | SENP6 conf inactive | SENP7 confirm 84 | Casp3 select 61 | SENP luc ctr inactive
CC1(C)OC2C(O1)[C@@H](CO)O[C@H]2n1cnc2c(N)ncnc21 (stereo partly specified)	none
O=C(O)c1ccccc1N/N=C\c1ccnc2ccccc12	SENP6 block 94, SENP8 block-2 90 | SENP8 conf inactive | SENP6 conf 100 | SENP7 confirm 103 | Casp3 select 97 | SENP luc ctr 94
Cc1c(C)c2cc(Cl)c(OCC(=O)N3CCN(c4ccc(F)cc4)CC3)cc2oc1=O	none
CC1CCc2c(sc(NC(=O)c3ccco3)c2C(=O)O)C1 (stereo unspecified)	SENP6 block 78, SENP8 block-2 62 | SENP8 conf 78 | SENP6 conf 72 | SENP7 confirm 88 | Casp3 select 66 | SENP luc ctr 65
CC(=O)N(C)C1=C(N2CCOCC2)C(=O)c2ccccc2C1=O	none
COC(=O)c1cccc(NC(=O)c2cccc(OC)c2)c1	SENP7 inh 84, SENP6 block 85, SENP8 block-2 65 (no result: Platelet DG rel) | SENP8 conf 69 | SENP6 conf 71 | SENP7 confirm 94 | Casp3 select 85 | SENP luc ctr 78
O=C(Nc1c[nH]c(=O)[nH]c1=O)c1cccc(F)c1	SENP8 block-2 62 | SENP8 conf inactive | SENP6 conf inactive | SENP7 confirm inactive | Casp3 select inactive | SENP luc ctr inactive
COc1ccc(OC)c(S(=O)(=O)Oc2ccc(N)c3ccccc23)c1	SENP6 block 94, SENP8 block-2 72 | SENP8 conf inactive | SENP6 conf inactive | SENP7 confirm inactive | Casp3 select inactive | SENP luc ctr inactive
COc1ccc2nc(Nc3ccccc3)sc2c1	SENP7 inh 84, SENP6 block 56, SENP8 block-2 70 | SENP8 conf 88 | SENP6 conf 88 | SENP7 confirm 98 | Casp3 select 61 | SENP luc ctr 84
C=CCSc1nnc(-c2ccc(Cl)cc2Cl)o1	SENP7 inh 57, SENP6 block 60 | SENP8 conf inactive | SENP6 conf inactive | SENP7 confirm 77 | Casp3 select 56 | SENP luc ctr inactive
Cc1c(O)ccc(/C=N/Nc2ncccc2[N+](=O)[O-])c1O	Platelet DG rel 63.4, SENP7 inh 100.3, SENP6 block 97.1, SENP8 block-2 96.2 | SENP8 conf 67.0 | SENP6 conf 77.0 | SENP7 confirm 102.3 | Casp3 select 75.0 | SENP luc ctr inactive
O=C(c1cnn(C(=O)CN2CCCC2=O)c1)c1ccccc1O	none (no result: Platelet DG rel)
Cc1cccc(CSc2cn(CC(=O)N3CCOCC3)c3ccccc23)c1	SENP7 inh 74, SENP6 block 65, SENP8 block-2 72 | SENP8 conf 87 | SENP6 conf 87 | SENP7 confirm 96 | Casp3 select 70 | SENP luc ctr 59
Cc1ccc2c(c1)-c1c(ssc1=S)C(C)(C)N2C(=O)c1ccco1	none
N=c1oc2ccccc2cc1C(=O)Nc1ccccc1	SENP7 inh 93, SENP6 block 86, SENP8 block-2 89 | SENP8 conf inactive | SENP6 conf 56 | SENP7 confirm 78 | Casp3 select inactive | SENP luc ctr inactive
Cc1ccc2c(CC(=O)NNC(=O)c3ccccc3O)coc2c1	none
Cc1occc1C(=O)/C(C#N)=C/c1ccc(O)c(Br)c1	SENP7 inh 92.6, SENP6 block 97.6, SENP8 block-2 96.9 | SENP8 conf 98.3 | SENP6 conf 100.3 | SENP7 confirm 102.8 | Casp3 select 97.3 | SENP luc ctr 97.3
Cc1ccc(NC(=O)c2ccccc2O)cc1	SENP6 block 53 | SENP8 conf 55 | SENP6 conf 51 | SENP7 confirm 78 | Casp3 select 61 | SENP luc ctr 66
CCc1nnc2c3cnn(-c4ccccc4)c3ncn12	none
Cn1cc(Br)c(C(=O)Nc2nccs2)n1	none
CC1=NN(c2ccccc2)C(=O)/C1=C\c1cn(-c2ccccc2)nc1C	none
COc1ccc(CNC(=O)[C@H](C)NC(=O)C2CCN(S(=O)(=O)c3ccc(F)cc3)CC2)cc1	none
O=C(Nc1ccc2c(c1)OCCO2)c1cccc(C(=O)Nc2ccc3c(c2)OCCO3)c1	none
COc1ccc(-c2cc3cccc(OC)c3oc2=O)cc1	SENP7 inh 87.0, SENP6 block 80.7, SENP8 block-2 80.2 | SENP8 conf 89.3 | SENP6 conf 89.6 | SENP7 confirm 99.0 | Casp3 select 88.0 | SENP luc ctr 76.3
CN(C)c1ccc(NC(=O)COC(=O)Cn2nnc3ccccc32)cc1	none
O=C(CCNC(=O)C1CCN(S(=O)(=O)c2ccccc2)CC1)NCCc1cccc(F)c1	none
O=C(Nc1cccc(Br)c1)c1cccc(OC(=S)N2CCOCC2)c1	SENP7 inh 54.7, SENP6 block 56.8 | SENP8 conf inactive | SENP6 conf inactive | SENP7 confirm 74.2 | Casp3 select inactive | SENP luc ctr 51.1
Cc1nc(-c2ccccc2)sc1-c1ccnn1C	none
N#Cc1c(C(F)(F)F)cc(-c2ccc(F)cc2)[nH]c1=O	none
CC(C)c1cc(C(N)=O)c(NC(=O)c2cccc(COc3ccc(Cl)cc3)c2)s1	SENP6 block 84.3 | SENP8 conf 97.5 | SENP6 conf 95.0 | SENP7 confirm 99.2 | Casp3 select inactive | SENP luc ctr 91.1
COc1ccc(/C=C2/CCc3ccccc3C2=O)cc1OC	SENP6 block 59 | SENP8 conf 65 | SENP6 conf 63 | SENP7 confirm 60 | Casp3 select inactive | SENP luc ctr inactive
CO/N=C/c1ccc(N2CCOCC2)c([N+](=O)[O-])c1	none
Fc1ccc(-c2cn3cc(C(F)(F)F)cc(Cl)c3n2)cc1	SENP7 inh 82, SENP6 block 75 | SENP8 conf 59 | SENP6 conf 77 | SENP7 confirm 86 | Casp3 select 58 | SENP luc ctr inactive
CCn1c(/C=C/c2ccccc2)nc2ccccc21	SENP7 inh 91.6, SENP6 block 96.7, SENP8 block-2 85.4 | SENP8 conf 94.0 | SENP6 conf 94.4 | SENP7 confirm 101.2 | Casp3 select 93.9 | SENP luc ctr 95.3
